Where a SMILES comes first, the peptide text is derived from it. [ ]: non-standard residue; d: D form. AEEA = NCCOCCOCC(=O)O
Legend:
K. pneumoniae R62 = experiment: Acute K. pneumoniae pulmonary infection model; format: in vivo, mouse (female CD-1)
MRSA persister cells = experiment: Anti-persister activity; format: cell-based, methicillin-resistant Staphylococcus aureus; conditions: 8 μmol/L, 1 h 37°C; persisters from vancomycin 50× MIC 6 h
In short: (§1)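 Exponential-phase cultures treated 6 h with 50× MIC colistin (K. pneumoniae) or vancomycin (MRSA). Survivors pelleted (4 000 r/min, 10 min, 4°C), washed twice in PBS and resuspended in Mueller-Hinton broth at about 1×10^7 CFU/mL. […] Serially diluted, plated on Mueller-Hinton agar, CFU counted.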

[1] = system: K. pneumoniae persister cells; experiment: Anti-persister activity; format: cell-based, Klebsiella pneumoniae; conditions: 8× MIC, 1 h 37°C; persisters from colistin 50× MIC 6 h
In short: as §1

LPS = experiment: BODIPY-TR-cadaverine displacement assay; format: binding; conditions: 0-64 μmol/L, LPS 50 μg/mL, 50 mmol/L Tris pH 7.4, 30 min 37°C
MRSA = experiment: Agar spotting assay; format: cell-based, methicillin-resistant Staphylococcus aureus; conditions: bacterial spotting assay, Fig. 4B
[2] = system: HaCaT (human keratinocytes); experiment: Cytotoxicity, CCK-8; format: cell-based; conditions: nearly all concentrations (2.5-80 μmol/L), 24 h
bacterial DNA = experiment: DNA interaction, gel electrophoresis; format: binding; conditions: Fig. S5
E. coli LPS = experiment: LPS-induced endotoxemia model; format: in vivo, mouse (female CD-1); conditions: 10 mg/kg i.p. 1 h after LPS 10 mg/kg, blood 6 h after LPS, n = 5
In short: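 Female CD-1 mice (8–10 weeks) challenged intravenously with E. coli LPS 10 mg/kg. Test compound 10 mg/kg given intraperitoneally 1 h later (n=5); LPS-only controls. Blood drawn 6 h after LPS. Serum IL-6, MCP-1, TNF-α and IL-1β measured by ELISA. Mean±SEM; one-way ANOVA, Dunnett.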

MRSA biofilm [3] = experiment: Biofilm formation inhibition, crystal violet; format: cell-based, methicillin-resistant Staphylococcus aureus; conditions: TRPY 32 μmol/L, 24 h
In short: (§2)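 Biofilms formed with test compound present (inhibition) or pre-formed then treated (eradication). Stained with 0.1% crystal violet; biofilm quantified by absorbance at 600 nm against untreated control.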

K. pneumoniae biofilm [4] = experiment: Eradication of preformed biofilm, crystal violet; format: cell-based, Klebsiella pneumoniae; conditions: TRPY 8 µmol/L, 24 h on 24 h biofilm
In short: as §2

[5] = system: RAW264.7 (murine macrophages); experiment: Cytotoxicity, CCK-8; format: cell-based; conditions: nearly all concentrations (2.5-80 μmol/L), 24 h
[6] = system: K. pneumoniae strain 9409; experiment: Membrane permeabilization, PI uptake; format: cell-based, Klebsiella pneumoniae; conditions: 0-32 μM, PI 10 μg/mL, 37°C 30 min
[7] = system: K. pneumoniae (strain 9409); experiment: Time-kill kinetics; format: cell-based, Klebsiella pneumoniae; conditions: TRPY 2 μmol/L; 1×10^7 CFU/mL, RPMI 1640 + 10% FBS, 37°C
In short: (§3)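 Bacteria adjusted to 1×10^7 CFU/mL in RPMI 1640 with 10% FBS. Incubated at 37°C, 200 rpm. Sampled every 30 min from 0 to 360 min, serially diluted in saline, plated on Mueller-Hinton agar, counted after 24 h at 37°C. Plotted as log₁₀ CFU/mL versus time.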

MRSA biofilm [8] = experiment: Eradication of preformed biofilm, crystal violet; format: cell-based, methicillin-resistant Staphylococcus aureus; conditions: TRPY 8 µmol/L, 24 h on 24 h biofilm
In short: as §2

[9] = In vivo toxicity, 5 day intraperitoneal dosing; set-up: species or system mouse (female CD-1); conditions: for serum urea: n = 4; for aspartate aminotransferase (AST): serum day 5, n = 4; for alanine aminotransferase (ALT): serum day 5, n = 4, mean
In short: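 Test compound given intraperitoneally to mice over 5 days at 5 and 10 mg/kg; PBS control group. Serum ALT and AST measured in U/L.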

MRSA 33564 [10] = experiment: MRSA peritoneal infection model; format: in vivo, mouse (female CD-1); conditions: 10 mg/kg i.p.
In short: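 Female CD-1 mice (8–10 weeks) were challenged intraperitoneally with MRSA (1×10^8 CFU/mL). At 2 h post-infection they received 10 mg/kg test compound or PBS vehicle intraperitoneally (n=6 per group). Liver and kidneys were collected at 24 h post-infection and fixed in formalin. H&E-stained sections were compared with those from healthy, infected and vehicle-treated mice.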

MRSA (strain 33564) [11] = experiment: Salt sensitivity assay; format: cell-based, methicillin-resistant Staphylococcus aureus
In short: (§4)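 MICs determined in RPMI-1640 with 150 mM FeCl₃, CaCl₂, KCl, NaCl or MgCl₂ added; unsupplemented RPMI 1640 as control. Read after 18–24 h at 37°C. Three independent experiments, mean±SEM.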

K. pneumoniae = experiment: Agar spotting assay; format: cell-based, Klebsiella pneumoniae; conditions: bacterial spotting assay, Fig. 4B
MRSA (strain 33564) [12] = experiment: Time-kill kinetics; format: cell-based, methicillin-resistant Staphylococcus aureus; conditions: TRPY 2 μmol/L; 1×10^7 CFU/mL, RPMI 1640 + 10% FBS, 37°C
In short: as §3

[13] = system: K. pneumoniae (strain 9409); experiment: Salt sensitivity assay; format: cell-based, Klebsiella pneumoniae
In short: as §4

Dynamic light scattering = format: physicochemical; conditions: DLS, 500 μg/mL in PBS pH 7.4, 25°C, triplicate
In vivo pharmacokinetics = experiment: In vivo pharmacokinetics; set-up: species or system mouse (female CD-1)
In short: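 Plasma concentrations of test compound measured by HPLC over 8 h after dosing.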

K. pneumoniae 9409 = experiment: Bacterial aggregation; format: cell-based, Klebsiella pneumoniae; conditions: 10 to 80 μmol/L, 4 h 37°C, PBS
MRSA strain 33564 = experiment: Membrane permeabilization, PI uptake; format: cell-based, methicillin-resistant Staphylococcus aureus; conditions: 0-32 μM, PI 10 μg/mL, 37°C 30 min
MRSA 33564 [14] = experiment: Bacterial aggregation; format: cell-based, methicillin-resistant Staphylococcus aureus; conditions: 10 to 80 μmol/L, 4 h 37°C, PBS
[15] = system: HEK293 (human embryonic kidney cells); experiment: Cytotoxicity, CCK-8; format: cell-based; conditions: nearly all concentrations (2.5-80 μmol/L), 24 h
K. pneumoniae biofilm [16] = experiment: Biofilm formation inhibition, crystal violet; format: cell-based, Klebsiella pneumoniae; conditions: TRPY 32 μmol/L, 24 h
In short: as §2

[17] = 2 mg/kg intranasal, 18 h post-treatment, n = 7
[18] = 5 mg/kg i.p. once daily for 5 days
[19] = 10 mg/kg i.p. once daily for 5 days
[20] = 5 and 10 mg/kg i.p. for 5 days vs PBS
[21] = 150 mmol/L of each salt in RPMI-1640
[22] = female, CD-1, mouse, plasma, iv, 5 mg/kg

CC[C@H](C)[C@H](NC(=O)[C@H](CCCCN)NC(=O)[C@H](Cc1c[nH]c2ccccc12)NC(=O)[C@H](Cc1c[nH]c2ccccc12)NC(=O)[C@H](CCCCN)NC(=O)[C@H](CCCCN)NC(=O)[C@H](CCCCN)NC(=O)[C@H](Cc1c[nH]c2ccccc12)NC(=O)[C@H](CCCCN)NC(=O)[C@H](CCCCN)NC(=O)[C@H](Cc1c[nH]c2ccccc12)NC(=O)[C@H](CCCCN)NC(=O)[C@H](CCCCN)NC(=O)[C@@H](NC(=O)[C@@H](NC(=O)[C@H](CCCCN)NC(=O)[C@@H](N)CCCNC(=N)N)[C@@H](C)CC)[C@@H](C)CC)C(=O)N[C@@H](Cc1c[nH]c2ccccc12)C(=O)N[C@@H](Cc1c[nH]c2ccccc12)C(=O)N[C@@H](CCCCN)C(=O)NCCOCCOCC(N)=O [TRPY] (H-RKIIKKWKKWKKKWWKIWWK[AEEA]-NH2; N-terminus and C-terminus assumed)
lung histology (H&E) (K. pneumoniae R62; 2 mg/kg intranasal): reduced inflammatory cell infiltration and preserved alveolar architecture
reduction of pulmonary bacterial burden vs control (K. pneumoniae R62; 2 mg/kg intranasal 2 h post-infection, lungs 18 h post-treatment, n = 7): approximately 1 log
reduction in IL-1β vs control group (K. pneumoniae R62; [17]): 42.8%
reduction in IL-6 vs control group (K. pneumoniae R62; [17]): 39.2%
reduction in MCP-1 vs control group (K. pneumoniae R62; [17]): 58.4%
reduction in TNF-α vs control group (K. pneumoniae R62; [17]): 34.7%
persister cells after treatment (MRSA persister cells): complete eradication
persister CFU/mL after treatment [1]: virtually undetectable levels
LPS binding (probe displacement) (LPS): strong, concentration-dependent binding to LPS
concentration giving complete growth inhibition (MRSA): ≥ 1 µmol/L
cell viability [2]: over 80%
concentration inducing degradation or binding to bacterial DNA (bacterial DNA): ≥ 4 µmol/L
reduction of serum IL-1β relative to LPS-only controls (E. coli LPS): 52.3%
reduction of serum IL-6 relative to LPS-only controls (E. coli LPS): 42.3%
reduction of serum MCP-1 relative to LPS-only controls (E. coli LPS): 46.6%
reduction of serum TNF-α relative to LPS-only controls (E. coli LPS): 39.5%
reduction of biofilm formation compared to control (MRSA biofilm [3]): approximately 95%
reduction of preformed biofilm (K. pneumoniae biofilm [4]): over 40%
cell viability [5]: over 80%
PI uptake (cytoplasmic membrane disruption) [6]: concentration-dependent increase in PI fluorescence
time to eliminate all viable cells [7]: ≤ 60 min
reduction of preformed biofilm (MRSA biofilm [8]): over 40%
serum urea [9, 18]: 11.2 ± 1.5 µmol/L
aspartate aminotransferase (AST) [9, 18]: 102.7±6.6 U/L
alanine aminotransferase (ALT) [9, 18]: 22.8±2.6 U/L
serum urea [9, 19]: 12.1 ± 1.2 µmol/L
aspartate aminotransferase (AST) [9, 19]: 105.2±4.7 U/L
alanine aminotransferase (ALT) [9, 19]: 23.4±3.2 U/L
kidney histopathology (H&E) ([9]; 5 and 10 mg/kg i.p. for 5 days): normal glomerular and tubular architecture
liver histopathology (H&E) ([9]; 5 and 10 mg/kg i.p. for 5 days): no signs of necrosis, inflammation, or fatty degeneration
alkaline phosphatases (ALP) levels [9, 20]: comparable across treatment groups
body weight [9, 20]: no significant differences between the TRPY-treated and control groups
liver and kidney histopathology in infected mice (MRSA 33564 [10]): maintained normal tissue architecture in the liver and kidneys
effect of KCl, NaCl, and CaCl2 on antimicrobial activity (MRSA (strain 33564) [11]; [21]): minimal interference with antimicrobial activity
MIC with FeCl3 (MRSA (strain 33564) [11]; RPMI-1640 + 150 mmol/L FeCl3, 37°C 18-24 h, strain 33564): approximately 2.0 μmol/L
MIC with MgCl2 (MRSA (strain 33564) [11]; RPMI-1640 + 150 mmol/L MgCl2, 37°C 18-24 h, strain 33564): approximately 2.0 μmol/L
concentration giving complete growth inhibition (K. pneumoniae): ≥ 1 µmol/L
time to eradicate all viable cells (MRSA (strain 33564) [12]): ≤ 60 min
effect of KCl, NaCl, and CaCl2 on antimicrobial activity [13, 21]: minimal interference with antimicrobial activity
MIC with FeCl3 ([13]; RPMI-1640 + 150 mmol/L FeCl3, 37°C 18-24 h, strain 9409): approximately 2.0 μmol/L
MIC with MgCl2 ([13]; RPMI-1640 + 150 mmol/L MgCl2, 37°C 18-24 h, strain 9409): approximately 2.0 μmol/L
nanoparticle average size (Dynamic light scattering): approximately 160 nm
level at 0.25 h (In vivo pharmacokinetics; [22]): ~15000 ng/mL
level at 2 h (In vivo pharmacokinetics; [22]): < 1000 ng/mL
level at 8 h (In vivo pharmacokinetics; [22]): ~120 ng/mL
elimination profile (In vivo pharmacokinetics; single i.v. 5 mg/kg, 8 h): biphasic elimination profile
bacterial aggregation (K. pneumoniae 9409): dose-dependent formation of visible precipitates
PI uptake (cytoplasmic membrane disruption) (MRSA strain 33564): concentration-dependent increase in PI fluorescence
bacterial aggregation (MRSA 33564 [14]): dose-dependent formation of visible precipitates
cell viability [15]: over 80%
reduction of biofilm formation compared to control (K. pneumoniae biofilm [16]): approximately 95%

— article PMC12780499 (Zoological Research, 2025)
